Screens deposited in PubChem by Broad Institute.
Most compounds without a hit are left out; they make up all but 1.2% or so of the library.
CAL PDZ FP-1: blocks peptide binding to the human CAL PDZ domain; Q9HD26; purified CAL PDZ, TMR-peptide fluorescence polarization, 1 h; inhibition, % at 24.9 µM; 300,000 tested, 0.92% active;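 active means mean inhibition of at least 30% with at least half of replicates also reaching 30%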
CAL PDZ FP-2: blocks peptide binding to human CAL PDZ domain | Q9HD26 | 330,000 tested, 0.02% active | purified CAL PDZ, TMR-peptide fluorescence polarization, 1 h | inhibition, % at 20 µM;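 active means highest replicate inhibition of at least 40%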
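System: tagged CAL PDZ domain. Schedule: 1 h room-temperature incubation prior to read. Signal: fluorescence polarization (mP). Measure: percent inhibition from loss of millipolarization.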
ARNT TACC3 PPI: disruptors of human ARNT/TACC3 interaction. Q9Y6A5. AlphaScreen His-ARNT PAS-B/GST-TACC3 binding, luminescence; TACC3 fragment carries E629A point mutation. inhibition, % at 9.99 µM. 390,000 tested, 0.66% active. AID 623870;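 active means mean inhibition of replicates at least 50% and at least half of replicates each reaching 50%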
Large screens that a line does not name were inactive; ! = not confirmed by another sample.

C[C@@H]1CCCCO[C@@H](CN(C)S(=O)(=O)c2ccc(F)cc2)[C@H](C)CN([C@H](C)CO)C(=O)c2cc(NC(=O)CCCN(C)C)ccc2O1	none (no result: CAL PDZ FP-1, CAL PDZ FP-2)
Nc1nc(SCC(=O)c2ccc(Cl)cc2)c2ncn(C3OC(CO)C(O)C3O)c2n1 (stereo not drawn)	CAL PDZ FP-1 53
COc1ccc(N2C(=O)CCC(C(=O)N3CCCCC3)C2c2ccc(F)cc2)cc1 (stereo not drawn)	CAL PDZ FP-1 59
Cc1cc(C(=O)N/N=C/c2cc(Cl)cc([N+](=O)[O-])c2O)c2ccccc2n1	ARNT TACC3 PPI 76
COc1ccc(NC(=O)N(C)C[C@H]2Oc3ccc(NC(=O)Nc4ccc5c(c4)OCO5)cc3CC(=O)N([C@@H](C)CO)C[C@@H]2C)cc1	none (no result: CAL PDZ FP-1, CAL PDZ FP-2)
CN1C(=O)c2cc(NC(=O)c3ccc(F)cc3)ccc2OC[C@H]2O[C@@H](CC(=O)NCC3CC3)CC[C@@H]21	none (no result: CAL PDZ FP-1, CAL PDZ FP-2)
COCC(=O)Nc1ccc2c(c1)C(=O)N(C)[C@H]1CC[C@@H](CC(=O)NCC(F)(F)F)O[C@H]1CO2	none (no result: CAL PDZ FP-1, CAL PDZ FP-2)
O=C(CC(c1ccccc1)C1CCCCC1=O)c1ccccc1 (stereo not drawn)	CAL PDZ FP-1 32
CCOC(=O)c1c(C)c(C(=O)NCc2ccccn2)c(C)n1CC	ARNT TACC3 PPI 48 (no result: CAL PDZ FP-1)
COc1ccc(NC(=O)N(C)C[C@@H]2Oc3c(NC(=O)c4nc5ccccc5s4)cccc3C(=O)N([C@@H](C)CO)C[C@@H]2C)cc1	none (no result: CAL PDZ FP-1, CAL PDZ FP-2)
O=C(Nc1ccc(Cl)cn1)c1ccccc1SCc1ccccc1	none
Cc1ccc(S(=O)(=O)Nc2c(C)n(C)n(-c3ccccc3)c2=O)cc1	CAL PDZ FP-1 54.4!
Cc1cc(SCc2cccc(Cl)c2)nc(=O)[nH]1	CAL PDZ FP-1 55
C[C@@H]1CCCCO[C@H](CN(C)Cc2ccc3c(c2)OCO3)[C@@H](C)CN([C@@H](C)CO)C(=O)c2cc(NC(=O)Nc3ccc(C(F)(F)F)cc3)ccc2O1	none (no result: CAL PDZ FP-1, CAL PDZ FP-2)
Cc1ccc2c(c1)CC1(CN2C)C(=O)OC2(CCCCC2)OC1=O	CAL PDZ FP-1 78
O=C(Nc1cccc(S(=O)(=O)N2CCOCC2)c1)c1cccc(S(=O)(=O)N2CCCCC2)c1	none
c1ccc(CNc2nc(-c3ccccc3)nc3ccccc23)cc1	none
CCCNC(=O)N[C@@H]1CC[C@H](CC(=O)NCCc2ccccc2)O[C@@H]1CO	none (no result: CAL PDZ FP-1, CAL PDZ FP-2)
COc1cccc(NC(=O)CN(C)CC(=O)Nc2cccc(C(F)(F)F)c2)c1	none
CC(C)n1ncc2c(C(=O)NCC(=O)Nc3ccccc3Br)cc(C3CC3)nc21	CAL PDZ FP-1 46.5
CCCN1C[C@@H](C)[C@@H](OC)CN(C)C(=O)c2ccc(NC(=O)C3CCC3)cc2OC[C@H]1C	none (no result: CAL PDZ FP-1, CAL PDZ FP-2)
CCC(CO)Oc1cc(NCc2ccc(O)cc2)c2ncn(C(C)C)c2c1 (stereo not drawn)	none (no result: ARNT TACC3 PPI)
CCOC(=O)CSc1nnc(CNC(=O)c2cccc(C)c2)n1C	CAL PDZ FP-1 76
COC(=O)CSc1nnc(CNC(=O)c2ccc(OC)c(OC)c2)n1C	CAL PDZ FP-1 38
COC(=O)/C=C/c1c(C)[nH]c(=O)[nH]c1=O	none
Cc1cc(N)n(-c2ccc(S(=O)(=O)N3CCOCC3)cc2[N+](=O)[O-])n1	none
CCC(C)Nc1nc(-c2ccccn2)nc2ccccc12 (stereo not drawn)	ARNT TACC3 PPI 62
Cc1ccc2cccnc2c1N	none
Cc1ccc(C(=O)N/C(=C\c2ccc(-c3ccccc3[N+](=O)[O-])o2)C(=O)NCCN(C)C)cc1	ARNT TACC3 PPI 22 (no result: CAL PDZ FP-1)
Oc1[nH]c2ccccc2c1N=Nc1ccccn1	none
COCC(=O)N1CCC(Oc2ccc(C(=O)NCCCn3cccn3)cc2)CC1	CAL PDZ FP-1 58
O=C(CCN1CCCCC1)N[C@@H]1CC[C@@H](CCNS(=O)(=O)c2ccc(Cl)cc2)O[C@H]1CO	none (no result: CAL PDZ FP-1, CAL PDZ FP-2)
CC(=O)n1cc([C@@H]2C=C(C(=O)N3CCCCCCC3)O[C@H](OCCCCO)C2)c2ccccc21	none (no result: CAL PDZ FP-1, CAL PDZ FP-2)
CCC(=O)N[C@@H]1CC[C@H](CC(=O)NCc2ccccc2OC)O[C@H]1CO	none (no result: CAL PDZ FP-1, CAL PDZ FP-2)
Cc1ccc(NC(=O)c2nnn(-c3ccc4c(c3)OCCO4)c2N)cc1	none (no result: CAL PDZ FP-1)
C[C@@H]1CN([C@H](C)CO)C(=O)c2cc(NC(=O)C3CCCCC3)ccc2O[C@@H](C)CCCCO[C@H]1CN(C)C(=O)Cc1ccccc1	none (no result: CAL PDZ FP-1, CAL PDZ FP-2)
C[C@@H]1CCCCO[C@@H](CN(C)C(=O)CCC(F)(F)F)[C@H](C)CN([C@@H](C)CO)C(=O)c2cc(NS(=O)(=O)c3cn(C)cn3)ccc2O1	none (no result: CAL PDZ FP-1, CAL PDZ FP-2)
Cc1[nH]c(=O)[nH]c(=O)c1/C=N/NC(=O)CCCCCNC(=O)OC(C)(C)C	none
O=C(CSc1nnc(SCc2ccc(Cl)cc2)s1)N/N=C/c1ccc(C(=O)O)cc1	CAL PDZ FP-1 47
Cc1ccc(S(=O)(=O)Nc2ccc3c(c2)C(=O)N([C@H](C)CO)C[C@@H](C)[C@H](CN(C)Cc2ccc(C(=O)O)cc2)OCCCC[C@@H](C)O3)cc1	none (no result: CAL PDZ FP-1, CAL PDZ FP-2)
CN1C(=O)c2cc(NC(=O)Nc3cccc(Cl)c3)ccc2OC[C@H]2O[C@@H](CC(=O)O)CC[C@H]21	none (no result: CAL PDZ FP-1, CAL PDZ FP-2)
O=C(C[C@@H]1CC[C@H]2[C@@H](COC[C@H](O)CN2C(=O)Nc2cc(Cl)cc(Cl)c2)O1)N1CCCCC1	none (no result: CAL PDZ FP-1, CAL PDZ FP-2)
